Experiments:
[1] = molecular target: T1, ABCG2 (Homo sapiens, UniProt Q9UNQ0); assay: Effect on human ABCG2 transporter preincubated for 2 mins followed by ATP addition assessed as basal ATPase activity at 10 uM and measured after 20 mins by colorimetric assay relative to control; conditions: read-out: Activity
T1 sequence (Q9UNQ0 whole entry): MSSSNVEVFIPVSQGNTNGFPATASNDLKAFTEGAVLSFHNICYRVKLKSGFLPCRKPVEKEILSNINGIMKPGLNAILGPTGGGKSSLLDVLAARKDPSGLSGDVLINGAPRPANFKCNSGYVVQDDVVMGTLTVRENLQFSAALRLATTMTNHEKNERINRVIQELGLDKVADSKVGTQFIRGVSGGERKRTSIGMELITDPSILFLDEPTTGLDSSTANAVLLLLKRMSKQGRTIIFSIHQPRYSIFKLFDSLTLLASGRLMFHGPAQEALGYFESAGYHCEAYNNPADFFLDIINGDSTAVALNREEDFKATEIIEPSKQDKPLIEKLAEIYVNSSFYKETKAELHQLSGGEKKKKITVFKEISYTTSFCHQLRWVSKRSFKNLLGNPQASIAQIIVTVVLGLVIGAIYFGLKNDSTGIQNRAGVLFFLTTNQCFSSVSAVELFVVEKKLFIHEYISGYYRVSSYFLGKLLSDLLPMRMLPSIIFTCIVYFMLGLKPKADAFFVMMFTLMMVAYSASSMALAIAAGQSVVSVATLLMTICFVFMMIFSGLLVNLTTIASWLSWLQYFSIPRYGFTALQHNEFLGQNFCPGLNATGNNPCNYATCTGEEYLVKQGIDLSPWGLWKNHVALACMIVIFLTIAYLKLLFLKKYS
Summary of the method: (§1)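 Total membrane vesicles from High-Five insect cells expressing human ABCG2 (hypotonic lysis, differential centrifugation), 10 μg protein/tube, in MES-Tris pH 6.8 buffer with KCl, MgCl2, NaN3, EGTA, ouabain, DTT. Compound in DMSO added ± sodium orthovanadate (0.3 mM), DMSO control. Preincubated 2 min at 37°C, then 5 mM ATP, 20 min. SDS stop, Pi measured colorimetrically. Three independent experiments in duplicate, mean ± SE.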

[2] = molecular target: T1, ABCG2; assay: Activation of human ABCG2-mediated ATPase activity preincubated for 2 mins followed by ATP addition at 2.5 uM and measured after 20 mins by colorimetric assay relative to control; conditions: read-out: Activity; summary of the method: as §1
[3] = molecular target: T1, ABCG2; assay: Activation of human ABCG2-mediated ATPase activity preincubated for 2 mins followed by ATP addition at 2.5 M and measured after 20 mins by colorimetric assay relative to control; design: dose or concentration left out as unconfirmed; conditions: read-out: Activity; summary of the method: as §1
[4] = molecular target: T1, ABCG2; assay: Activation of human ABCG2-mediated ATPase activity preincubated for 2 mins followed by ATP addition at 10 M and measured after 20 mins by colorimetric assay relative to control; design: dose or concentration left out as unconfirmed; conditions: read-out: Activity; summary of the method: as §1
[5] = molecular target: T2, Adenosine receptor A3 (Homo sapiens, UniProt P0DMS8); assay: Binding affinity towards human adenosine A3 receptor
T2 sequence (P0DMS8 whole entry): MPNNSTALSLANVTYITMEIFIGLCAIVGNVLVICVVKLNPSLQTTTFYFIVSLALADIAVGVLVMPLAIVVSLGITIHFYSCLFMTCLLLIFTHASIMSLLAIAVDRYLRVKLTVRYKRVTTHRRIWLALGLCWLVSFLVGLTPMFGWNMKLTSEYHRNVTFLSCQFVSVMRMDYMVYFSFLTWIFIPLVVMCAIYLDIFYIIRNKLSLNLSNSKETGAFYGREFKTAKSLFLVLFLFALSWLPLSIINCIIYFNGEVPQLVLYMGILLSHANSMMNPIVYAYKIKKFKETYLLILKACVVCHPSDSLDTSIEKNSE

[6] = molecular target: T1, ABCG2; assay: Activation of human ABCG2-mediated ATPase activity preincubated for 2 mins followed by ATP addition at 100 nM and measured after 20 mins by colorimetric assay relative to control; conditions: read-out: Activity; summary of the method: as §1
[7] = molecular target: T3, Broad substrate specificity ATP-binding cassette transporter ABCG2 (Homo sapiens, UniProt Q9UNQ0); assay: Activation of human ABCG2-mediated ATPase activity preincubated for 2 mins followed by ATP addition and measured after 20 mins by colorimetric assay; summary of the method: as §1
T3 sequence (Q9UNQ0 whole entry): T1 sequence (Q9UNQ0 whole entry)

[8] = molecular target: T1, ABCG2; assay: Inhibition of human ABCG2 in human R5 cells assessed as inhibition of mitoxantrone efflux at 10 uM measured by flow cytometric analysis relative to control; assay type: cell-based; conditions: probe mitoxantrone
Summary of the method: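 HEK293 cells transfected with full-length ABCG2 (R-5) or empty pcDNA vector, grown in MEM with 10% FBS and 2 mg/ml G418. Cells incubated in IMDM with 5% FBS, 5 μM mitoxantrone (final) ± compound, 37°C for 45 min. Washed in cold IMDM, resuspended in cold PBS with 1% BSA, read by flow cytometry.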

[9] = molecular target: T1, ABCG2; assay: Activation of human ABCG2-mediated ATPase activity preincubated for 2 mins followed by ATP addition at 10 uM and measured after 20 mins by colorimetric assay relative to control; conditions: read-out: Activity; summary of the method: as §1
[10] = molecular target: T1, ABCG2; assay: Effect on human ABCG2 transporter preincubated for 2 mins followed by ATP addition assessed as basal ATPase activity at 2.5 uM and measured after 20 mins by colorimetric assay relative to control; conditions: read-out: Activity; summary of the method: as §1
[11] = molecular target: T1, ABCG2; assay: Inhibition of human ABCG2-mediated ATPase activity preincubated for 2 mins followed by ATP addition at 10 uM and measured after 20 mins by colorimetric assay relative to control; summary of the method: as §1
[12] = molecular target: T1, ABCG2; assay: Inhibition of human ABCG2-mediated ATPase activity preincubated for 2 mins followed by ATP addition at 2.5 uM and measured after 20 mins by colorimetric assay relative to control; summary of the method: as §1
[13] = molecular target: T1, ABCG2; assay: Effect on human ABCG2 transporter preincubated for 2 mins followed by ATP addition assessed as basal ATPase activity at 100 nM and measured after 20 mins by colorimetric assay relative to control; conditions: read-out: Activity; summary of the method: as §1

CNC(=O)C12CC1[C@@H](n1cnc3c(NCc4cccc(Cl)c4)nc(C#Cc4ccccc4)nc31)[C@H](O)[C@@H]2O (single isomer, unassigned)
activity at 20 min, 10 µM [1]: ≤ 30% | activity at 20 min, 2.5 µM [2]: 51.3%

CNC(=O)C12CC1[C@@H](n1cnc3c(NCc4cccc(Cl)c4)nc(C#Cc4cccc(Cl)c4)nc31)[C@H](O)[C@@H]2O (single isomer, unassigned)
activity at 20 min, 10 µM [1]: ≤ 30% | activity at 20 min, 2.5 µM [2]: 49.3%

CNc1nc(C#Cc2ccc(Cl)s2)nc2c1ncn2[C@@H]1C2CC2(C(=O)OC)[C@@H](O)[C@H]1O (single isomer, unassigned)
activity at 20 min [3]: 89.1% | activity at 20 min [4]: 79%

O[C@@H]1[C@H](O)C2CC2[C@H]1n1cnc2c(NCc3cccc(Cl)c3)nc(C#Cc3ccc(F)c(F)c3)nc21 (single isomer, unassigned)
activity at 20 min [3]: 75.2% | activity at 20 min [4]: 54.1% | Ki [5]: ≥ 99 nM

CNC(=O)[C@H]1O[C@@H](n2cnc3c(NC)nc(C#Cc4ccc(Cl)s4)nc32)[C@H](O)[C@@H]1O
activity at 20 min [3]: 112% | activity at 20 min [4]: 122%

COc1ccc(CCNC2=NC(C#Cc3ccc(Cl)s3)=NC3=NC=CC32)cc1O (stereo not given)
activity at 20 min, 0.1 µM [6]: 104% | Ki [5]: ≥ 99 nM

CNC(=O)C12CC1[C@@H](n1cnc3c(N[C@@H]4C[C@H]4c4ccc(F)c(F)c4)nc(C#Cc4cccc(F)c4)nc31)[C@H](O)[C@@H]2O (single isomer, unassigned)
activity at 20 min, 2.5 µM [2]: 74.8% | EC50 [7]: 13 nM | inhibition at 10 µM [8]: 97.4%

CNC(=O)C1O[C@@H](n2cnc3c(NCc4cccc(I)c4)ncnc32)[C@H](O)[C@@H]1O (single isomer, unassigned)
activity at 20 min [3]: 66.2% | EC50 [7]: 70 nM | activity at 20 min [4]: 98.2%

CNC(=O)[C@H]1O[C@@H](n2cnc3c(NCc4cccc(I)c4)nc(Cl)nc32)[C@H](O)[C@@H]1O [NAMODENOSON]
activity at 20 min [3]: 101% | EC50 [7]: 1420 nM | activity at 20 min [4]: 69.9%

CNC(=O)C12CC1[C@@H](n1cnc3c(N[C@H]4C[C@@H]4c4ccc(F)c(F)c4)nc(C#Cc4cccc(F)c4)nc31)[C@H](O)[C@@H]2O (single isomer, unassigned)
activity at 20 min, 2.5 µM [2]: 101% | EC50 [7]: 14 nM | inhibition at 10 µM [8]: 97.2%

CNC(=O)C12CC1[C@@H](n1cnc3c(NC4CC4c4ccc(F)c(F)c4)nc(C#Cc4cccc(F)c4)nc31)[C@H](O)[C@@H]2O (single isomer, unassigned)
activity at 20 min, 10 µM [9]: 46.7% | activity at 20 min, 2.5 µM [2]: 111% | EC50 [7]: 16 nM | inhibition at 10 µM [8]: 100%

Cn1cnc2c(NCCc3ccccc3)nc(C#Cc3ccc(Cl)s3)nc21
activity at 20 min, 0.1 µM [6]: 92.1% | Ki [5]: ≥ 99 nM

CNC(=O)C12CC1[C@@H](n1cnc3c(C)nc(C#Cc4ccc(F)c(F)c4)nc31)[C@H](O)[C@@H]2O (single isomer, unassigned)
activity at 20 min, 10 µM [9]: 72.6% | activity at 20 min, 2.5 µM [2]: 49.6% | Ki [5]: ≥ 99 nM

Oc1ccc(CCNC2=NC(C#Cc3ccc(Cl)s3)=NC3=NC=NC32)cc1O (stereo not given)
activity at 20 min, 0.1 µM [6]: 95.9% | Ki [5]: ≥ 99 nM

CNC(=O)C12CC1[C@@H](n1cnc3c(NCc4cccc(-n5cc(-c6ccc(F)c(F)c6)nn5)c4)nc(C#Cc4ccc(C(F)(F)F)cc4)nc31)[C@H](O)[C@@H]2O (single isomer, unassigned)
activity at 20 min, 2.5 µM [10]: ≤ 30% | inhibition at 20 min, 10 µM [11]: 44.5%

CNC(=O)C12CC1[C@@H](n1cnc3c(NCc4cccc(Cl)c4)nc(C#Cc4ccc(F)cc4)nc31)[C@H](O)[C@@H]2O (single isomer, unassigned)
activity at 20 min, 10 µM [9]: 49.3% | activity at 20 min, 2.5 µM [2]: 60.3%

Clc1ccc(C#CC2=NC3=NC=NC3C(NCCc3ccccc3)=N2)s1 (stereo not given)
activity at 20 min, 0.1 µM [6]: 80.8% | Ki [5]: ≥ 99 nM

CNC(=O)C12CC1[C@@H](n1cnc3c(NCc4cccc(-n5cc(-c6ccc(F)c(F)c6)nn5)c4)nc(C#Cc4ccc(F)cc4F)nc31)[C@H](O)[C@@H]2O (single isomer, unassigned)
activity at 20 min, 2.5 µM [10]: ≤ 30% | inhibition at 20 min, 10 µM [11]: 57.1%

CNC(=O)C12CC1[C@@H](n1cnc3c(NCc4cccc(-n5cc(-c6ccc(F)c(F)c6)nn5)c4)nc(C#Cc4cc(F)cc(F)c4)nc31)[C@H](O)[C@@H]2O (single isomer, unassigned)
inhibition at 20 min, 2.5 µM [12]: 44.7% | inhibition at 20 min, 10 µM [11]: 49.4%

COc1ccc(CCNC2=NC(I)=NC3=NC=CC32)cc1O (stereo not given)
activity at 20 min, 0.1 µM [6]: 79.6% | Ki [5]: ≥ 99 nM

CCOC(=O)C12CC1[C@@H](n1ccc3c(NCCCc4ccc(OC)c(O)c4)nc(C#Cc4ccccc4)nc31)[C@H](O)[C@@H]2O (single isomer, unassigned)
activity at 20 min, 0.1 µM [6]: 55.9% | Ki [5]: ≥ 99 nM

CCCNc1nc(C#Cc2ccc(Cl)s2)nc2c1ncn2[C@@H]1C2CC2(C(=O)NC)[C@@H](O)[C@H]1O (single isomer, unassigned)
activity at 20 min [3]: 77.9% | activity at 20 min [4]: 40%

CCCNc1nc(C#Cc2ccc(Cl)s2)nc2c1ncn2[C@@H]1O[C@H](C(=O)NC)[C@@H](O)[C@H]1O
activity at 20 min [3]: 124% | activity at 20 min [4]: 122%

CNC(=O)C12CC1[C@@H](n1cnc3c(NCc4cccc(Cl)c4)nc(C#Cc4ccc(Cl)s4)nc31)[C@H](O)[C@@H]2O (single isomer, unassigned)
activity at 20 min [3]: 97.5% | activity at 20 min [4]: 92.9%

Fc1ccc(C#CC2=NC3=NC=NC3C(NCc3cccc(Cl)c3)=N2)cc1F (stereo not given)
activity at 20 min [3]: 165% | EC50 [7]: 50 nM | activity at 20 min [4]: 164% | inhibition at 10 µM [8]: 81.4% | Ki [5]: ≥ 99 nM

CNC(=O)C12CC1[C@@H](n1cnc3c(NC)nc(C#Cc4ccc(Cl)s4)nc31)[C@H](O)[C@@H]2O (single isomer, unassigned)
activity at 20 min [3]: 59.2%

CNC(=O)C12CC1[C@@H](n1cnc3cnc(C#Cc4ccc(F)c(F)c4)nc31)[C@H](O)[C@@H]2O (single isomer, unassigned)
activity at 20 min, 10 µM [9]: 64.2% | activity at 20 min, 2.5 µM [10]: ≤ 30%

CCOC(=O)C12CC1[C@@H](n1ccc3c(NC)nc(C#Cc4ccccc4)nc31)[C@H](O)[C@@H]2O (single isomer, unassigned)
activity at 20 min, 0.1 µM [13]: ≤ 30%

Reference: ChEMBL document CHEMBL5154735, “Interaction of A3 adenosine receptor ligands with the human multidrug transporter ABCG2” (Eur J Med Chem, 2022)
